Source: ChEMBL document CHEMBL1143138, “Synthesis and antimicrobial activity of beta-lactam-bile acid conjugates linked via triazole” (Bioorg Med Chem Lett, 2008)
In brackets after ≈: the same amount, converted by molar mass.

Columns and labels:
Assay type in all cases: functional, organism-based
Escherichia coli = test: Antimicrobial activity against Escherichia coli NCIM2574 by broth microdilution method
Procedure, shortened: (§1)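 Standard NCCLS broth microdilution. Fungal strains were NCL isolates and bacterial strains were NCIM cultures, with DMSO as the negative control. MIC was taken as the concentration giving 90% growth inhibition relative to the growth control, and IC50 as the concentration giving 50% growth inhibition. Values are in µg/mL.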

Benjaminiella poitrasii = test: Antimicrobial activity against Benjaminiella poitrasii NCL3 by broth microdilution method; procedure, shortened: as §1
Yarrowia lipolytica = test: Antimicrobial activity against Yarrowia lipolytica NCL4 by broth microdilution method; procedure, shortened: as §1
Candida albicans = test: Antimicrobial activity against Candida albicans NCL1 by broth microdilution method; procedure, shortened: as §1
Staphylococcus aureus = test: Antimicrobial activity against Staphylococcus aureus NCIM2122 by broth microdilution method; procedure, shortened: as §1
Fusarium oxysporum = test: Antimicrobial activity against Fusarium oxysporum NCL5 by broth microdilution method; procedure, shortened: as §1
Cryptococcus neoformans = test: Antimicrobial activity against Cryptococcus neoformans NCL2 by broth microdilution method; procedure, shortened: as §1

SMILES | IC50 (Escherichia coli) | MIC (Escherichia coli) | IC50 (Benjaminiella poitrasii) | MIC (Benjaminiella poitrasii) | IC50 (Yarrowia lipolytica) | MIC (Yarrowia lipolytica) | IC50 (Candida albicans) | MIC (Candida albicans) | IC50 (Staphylococcus aureus) | MIC (Staphylococcus aureus) | IC50 (Fusarium oxysporum) | MIC (Fusarium oxysporum) | IC50 (Cryptococcus neoformans) | MIC (Cryptococcus neoformans)
C#CCOC(=O)CC[C@@H](C)[C@H]1CC[C@H]2[C@@H]3[C@H](O)C[C@@H]4C[C@H](O)CC[C@]4(C)[C@H]3C[C@H](O)[C@]12C | 128 µg/mL (≈ 287 µM) | > 128 µg/mL | > 128 µg/mL | > 128 µg/mL | 64 µg/mL (≈ 143 µM) | > 128 µg/mL | 128 µg/mL (≈ 287 µM) | > 128 µg/mL | 128 µg/mL (≈ 287 µM) | > 128 µg/mL | 128 µg/mL (≈ 287 µM) | > 128 µg/mL | > 128 µg/mL | > 128 µg/mL
C#CCNC(=O)CC[C@@H](C)[C@H]1CC[C@H]2[C@@H]3CC[C@@H]4C[C@H](O)CC[C@]4(C)[C@H]3C[C@H](O)[C@]12C | > 128 µg/mL | > 128 µg/mL | 128 µg/mL (≈ 298 µM) | > 128 µg/mL | > 128 µg/mL | > 128 µg/mL | 64 µg/mL (≈ 149 µM) | > 128 µg/mL | 128 µg/mL (≈ 298 µM) | > 128 µg/mL | 64 µg/mL (≈ 149 µM) | > 128 µg/mL | 128 µg/mL (≈ 298 µM) | > 128 µg/mL
C#CCNC(=O)CC[C@@H](C)[C@H]1CC[C@H]2[C@@H]3[C@H](O)C[C@@H]4C[C@H](O)CC[C@]4(C)[C@H]3C[C@H](O)[C@]12C | 128 µg/mL (≈ 287 µM) | > 128 µg/mL | > 128 µg/mL | > 128 µg/mL | 64 µg/mL (≈ 144 µM) | > 128 µg/mL | > 128 µg/mL | > 128 µg/mL | 64 µg/mL (≈ 144 µM) | > 128 µg/mL | 128 µg/mL (≈ 287 µM) | > 128 µg/mL | > 128 µg/mL | > 128 µg/mL
C#CCOC(=O)CC[C@@H](C)[C@H]1CC[C@H]2[C@@H]3CC[C@@H]4C[C@H](O)CC[C@]4(C)[C@H]3C[C@H](O)[C@]12C | 128 µg/mL (≈ 297 µM) | > 128 µg/mL | 128 µg/mL (≈ 297 µM) | > 128 µg/mL | 128 µg/mL (≈ 297 µM) | > 128 µg/mL | 32 µg/mL (≈ 74.3 µM) | 128 µg/mL (≈ 297 µM) | 128 µg/mL (≈ 297 µM) | > 128 µg/mL | 64 µg/mL (≈ 149 µM) | > 128 µg/mL | 64 µg/mL (≈ 149 µM) | > 128 µg/mL
COc1ccc(N2C(=O)C(N=[N+]=[N-])C2c2ccccc2)cc1 (racemic) | 64 µg/mL (≈ 217 µM) | > 128 µg/mL | > 128 µg/mL | > 128 µg/mL | 128 µg/mL (≈ 435 µM) | > 128 µg/mL | 64 µg/mL (≈ 217 µM) | > 128 µg/mL | > 128 µg/mL | > 128 µg/mL | 64 µg/mL (≈ 217 µM) | > 128 µg/mL | > 128 µg/mL | > 128 µg/mL
COc1ccc(N2C(=O)C(N=[N+]=[N-])C2c2ccc(Cl)cc2)cc1 (racemic) | 128 µg/mL (≈ 389 µM) | > 128 µg/mL | > 128 µg/mL | > 128 µg/mL | > 128 µg/mL | > 128 µg/mL | 64 µg/mL (≈ 195 µM) | > 128 µg/mL | > 128 µg/mL | > 128 µg/mL | 64 µg/mL (≈ 195 µM) | > 128 µg/mL | 64 µg/mL (≈ 195 µM) | > 128 µg/mL
C[C@@H]1[C@H](O)[C@@H](C)/C=C/C=C/C=C/C=C/C=C/C=C/C=C/[C@H](O[C@@H]2O[C@H](C)[C@@H](O)[C@H](N)[C@@H]2O)C[C@@H]2O[C@](O)(C[C@@H](O)C[C@@H](O)[C@H](O)CC[C@@H](O)C[C@@H](O)CC(=O)O[C@H]1C)C[C@H](O)[C@H]2C(=O)O (stereo in doubt) [AMPHOTERICIN B] | – | – | 8 µg/mL (≈ 8.66 µM) | 16 µg/mL (≈ 17.3 µM) | 8 µg/mL (≈ 8.66 µM) | 16 µg/mL (≈ 17.3 µM) | 0.5 µg/mL (≈ 0.541 µM) | 2 µg/mL (≈ 2.16 µM) | – | – | 8 µg/mL (≈ 8.66 µM) | 16 µg/mL (≈ 17.3 µM) | 8 µg/mL (≈ 8.66 µM) | 16 µg/mL (≈ 17.3 µM)
CC1(C)S[C@@H]2[C@H](NC(=O)[C@H](N)c3ccccc3)C(=O)N2[C@H]1C(=O)O [AMPICILLIN] | 1 µg/mL (≈ 2.86 µM) | – | – | – | – | – | – | – | 4 µg/mL (≈ 11.4 µM) | – | – | – | – | –
OC(Cn1cncn1)(Cn1cncn1)c1ccc(F)cc1F [FLUCONAZOLE] | – | – | 16 µg/mL (≈ 52.2 µM) | 32 µg/mL (≈ 104 µM) | 32 µg/mL (≈ 104 µM) | 64 µg/mL (≈ 209 µM) | 4 µg/mL (≈ 13.1 µM) | 32 µg/mL (≈ 104 µM) | – | – | 4 µg/mL (≈ 13.1 µM) | 8 µg/mL (≈ 26.1 µM) | 16 µg/mL (≈ 52.2 µM) | 32 µg/mL (≈ 104 µM)
CN(C)[C@@H]1C(O)=C(C(N)=O)C(=O)[C@@]2(O)C(O)=C3C(=O)c4c(O)cccc4[C@@](C)(O)[C@H]3C[C@@H]12 [TETRACYCLINE] | 4 µg/mL (≈ 9 µM) | 8 µg/mL (≈ 18 µM) | – | – | – | – | – | – | 8 µg/mL (≈ 18 µM) | 16 µg/mL (≈ 36 µM) | – | – | – | –
